Source: ChEMBL document CHEMBL1132342, “Novel hypotensive agents from Verbesina caracasana. 6. Synthesis and pharmacology of caracasandiamide” (1999)
Where “and” joins values, the source holds several entries; their conditions need not be identical. Identical values can stand only once.

Legend:
Rattus norvegicus [1] = test: Change in stroke volume after iv administration of 100 ug/Kg in anesthetized rats; type: functional
Summary of the method: (§1)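 Male Wistar rats (299 ± 3 g) were anesthetized with ethylurethane ip, tracheally cannulated and breathing spontaneously, at 37 °C, and stabilized for 60 min. Doses of 50-3200 µg/kg (ratio 2.0) in saline were injected by femoral vein, 50 µL each. Recordings: femoral arterial BP, electromagnetic abdominal-aortic flow, SV from integrated pulsatile flow, polygraphic RF. Peak changes, mean ± SE, n = 12 (n = 7 at 3200).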

Rattus norvegicus [2] = test: Change in heart rate after iv administration of 800 ug/Kg in anesthetized rats; type: functional; summary of the method: as §1
Rattus norvegicus [3] = test: Change in diastolic blood pressure after iv administration of 1600 ug/Kg in the presence of acetylcholine (agonist) in anesthetized rats; type: functional, Artery
Summary of the method: (§2)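 Urethane-anesthetized male Wistar rats (16 rats, two equal groups) received 400 or 1600 µg/kg compound iv. Cardiovascular responses to iv agonist boluses (noradrenaline 1 µg/kg, acetylcholine 2.50 µg/kg, adrenaline, isoprenaline) were measured before and after compound dosing. Peak responses are given as mean ± SE; p < 0.05 versus control mean.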

Rattus norvegicus [4] = test: Change in mean aortic flow after iv administration of 400 ug/Kg in anesthetized rats; type: functional; summary of the method: as §1
Rattus norvegicus [5] = test: Change in systolic blood pressure after iv administration of 400 ug/Kg in the presence of acetylcholine (agonist) in anesthetized rats; type: functional, Artery
Summary of the method: (§3)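 Anesthetized male Wistar rats, two groups of 8, received 400 or 1600 µg/kg iv. Before and after this dose, iv agonist challenges were given: noradrenaline 1 µg/kg, adrenaline, acetylcholine 2.50 µg/kg, or isoprenaline. Systolic/diastolic BP, heart rate and dP/dt responses were recorded before (control) and after dosing; significance was set at p < 0.05 versus control.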

Rattus norvegicus [6] = test: Change in diastolic blood pressure after iv administration of 1600 ug/Kg in the presence of noradrenaline (agonist) in anesthetized rats; type: functional, Artery; summary of the method: as §2
Rattus norvegicus [7] = test: Change in heart rate after iv administration of 800 ug/kg compound (treatment with reserpine(5 mg/kg/day for 2 days, ip))in anesthetized rats; type: functional
Summary of the method: (§4)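 Urethane-anesthetized male Wistar rats, 6 per group, received iv doses of 200-1600 µg/kg (ratio 2.0) given alone or under a pretreatment. Pretreatments were continuous iv papaverine infusion (1 mg/kg/min), reserpine 5 mg/kg/day ip for 2 days, or hexamethonium 5 mg/kg iv. Peak changes in femoral arterial BP and HR were recorded; values are mean ± SE.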

Rattus norvegicus [8] = test: Change in heart rate after iv administration of 1600 ug/kg compound (treatment with papaverine(1 mg/kg/min, iv))in anesthetized rats; type: functional
Summary of the method: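 In anesthetized male Wistar rats, responses to iv compound (200–1600 µg/kg, ratio 2.0) were measured alone and under three pretreatments: continuous iv papaverine infusion (1 mg/kg/min), ip reserpine (5 mg/kg/day for 2 days), or iv hexamethonium (5 mg/kg). Peak changes are given as mean ± SE, n = 6 per group; p < 0.05 versus control.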

Rattus norvegicus [9] = test: Change in respiratory frequency after iv administration of 100 ug/Kg in anesthetized rats; type: functional; summary of the method: as §1
Rattus norvegicus [10] = test: Change in heart rate after iv administration of 400 ug/Kg in the presence of isoprenaline (agonist) in anesthetized rats; type: functional; summary of the method: as §2
Rattus norvegicus [11] = test: Change in respiratory frequency after iv administration of 800 ug/Kg in anesthetized rats; type: functional; summary of the method: as §1
Rattus norvegicus [12] = test: Change in heart rate after iv administration of 1600 ug/Kg in the presence of noradrenaline (agonist) in anesthetized rats; type: functional; summary of the method: as §2
Rattus norvegicus [13] = test: Change in heart rate after iv administration of 4.12 uM/Kg in anesthetized rats; type: functional
Rattus norvegicus [14] = test: Maximum rate of rise of the left ventricular isovolumetric pressure was measured after iv administration of 400 ug/Kg in the presence of noradrenaline (agonist) in anesthetized rats; type: functional, Heart left ventricle; summary of the method: as §3
Rattus norvegicus [15] = test: Maximum rate of rise of the left ventricular isovolumetric pressure was measured after iv administration of 3200 ug/Kg in anesthetized rats; type: functional, Heart left ventricle
Summary of the method: (§5)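 Urethane-anesthetized (10% w/v, […] ip in saline) adult male Wistar rats, trachea cannulated, breathing spontaneously, 37 °C. Femoral artery catheter for blood pressure, femoral vein for dosing. Sequential iv doses 50–3200 µg/kg (ratio 2.0) in saline, each given after parameters returned to baseline. Peak changes recorded; means ± SE, n = 12 (n = 7 at 3200 µg/kg).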

Rattus norvegicus [16] = test: Change in systolic blood pressure after iv administration of 800 ug/Kg compound (treatment with papaverine(1 mg/Kg/min, iv)in anesthetized rats; type: functional, Artery
Summary of the method: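 Anesthetized rats, n = 6 per group, received iv doses of 200–1600 µg/kg (ratio 2.0) either alone (control) or under pretreatment: continuous iv papaverine infusion 1 mg/kg/min, reserpine 5 mg/kg/day ip for 2 days, or hexamethonium 5 mg/kg iv. Peak changes in BP, heart rate and dP/dt recorded; means ± SE, p < 0.05 versus control.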

Rattus norvegicus [17] = test: Change in heart rate after iv administration of 800 ug/kg compound (treatment with papaverine(1 mg/kg/min, iv))in anesthetized rats; type: functional; summary of the method: as §4
Rattus norvegicus [18] = test: Maximum rate of rise of the left ventricular isovolumetric pressure was measured after iv administration of 50 ug/Kg in anesthetized rats; type: functional, Heart left ventricle; summary of the method: as §5
Rattus norvegicus [19] = test: Maximum rate of rise of the left ventricular isovolumetric pressure was measured after iv administration of 1600 ug/Kg in the presence of acetylcholine (agonist) in anesthetized rats; type: functional, Heart left ventricle; summary of the method: as §3
Rattus norvegicus [20] = test: Change in mean aortic flow after iv administration of 3200 ug/Kg in anesthetized rats; type: functional; summary of the method: as §1
Rattus norvegicus [21] = test: Change in systolic blood pressure after iv administration of 400 ug/Kg in anesthetized rats; type: functional, Artery; summary of the method: as §5
Rattus norvegicus [22] = test: Maximum rate of rise of the left ventricular isovolumetric pressure was measured after iv administration of 400 ug/Kg in anesthetized rats; type: functional, Heart left ventricle; summary of the method: as §5
Rattus norvegicus [23] = test: Change in systolic blood pressure after iv administration of 4.12 uM/kg in anesthetized rats; type: functional, Artery
Summary of the method: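 Doses were 4.12 µM/kg (two agents), guanethidine 25, clonidine 0.108, hexamethonium 12, reserpine 8, papaverine 5 and histamine […]. Peak changes in systolic BP or HR were recorded.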

Rattus norvegicus [24] = test: Change in heart rate after iv administration of 400 ug/kg compound (treatment with hexamethonium (5 mg/kg, iv))in anesthetized rats; type: functional; summary of the method: as §4
Rattus norvegicus [25] = test: Change in heart rate after iv administration of 800 ug/Kg compound (treatment with hexamethonium (5 mg/Kg, iv)in anesthetized rats; type: functional; summary of the method: as §4
Rattus norvegicus [26] = test: Change in heart rate after iv administration of 1600 ug/Kg in the presence of acetylcholine (agonist) in anesthetized rats; type: functional; summary of the method: as §2
Rattus norvegicus [27] = test: Change in systolic blood pressure after iv administration of 800 ug/Kg in anesthetized rats; type: functional, Artery; summary of the method: as §5
Rattus norvegicus [28] = test: Change in heart rate after iv administration of 400 ug/Kg in the presence of acetylcholine (agonist) in anesthetized rats; type: functional; summary of the method: as §2

COc1ccc(C2C(c3ccc(OC)c(OC)c3)[C@H](C(=O)NCCCC/N=C(\N)NCC=C(C)C)[C@@H]2C(=O)NCCCC/N=C(\N)NCC=C(C)C)cc1OC (stereo partly specified) [CARACASANDIAMIDE]
Change in stroke volume (Rattus norvegicus [1]): 10% | Stroke volume (Rattus norvegicus [1]): 20 µL | Change in heart rate (Rattus norvegicus [2]): -4% | Heart rate (Rattus norvegicus [2]): -16 beats min-1 | BP (Rattus norvegicus [3]): -54 mmHg | Mean aortic flow (Rattus norvegicus [4]): -14 mL/min | BP (Rattus norvegicus [5]): -27 mmHg | BP (Rattus norvegicus [6]): 10 mmHg | Heart rate (Rattus norvegicus [7]): -9 beats min-1 | Heart rate (Rattus norvegicus [8]): -31 beats min-1 | Change in respiratory frequency (Rattus norvegicus [9]): 6 beats min-1 and 6% | Heart rate (Rattus norvegicus [10]): 69 beats min-1 | Change in respiratory frequency (Rattus norvegicus [11]): -15 beats min-1 and -16% | Heart rate (Rattus norvegicus [12]): 13 beats min-1 | Heart rate (Rattus norvegicus [13]): -35 beats min-1 | dP/dt (Rattus norvegicus [14]): 5136 mmHg s-1 | Change in dP/dt (Rattus norvegicus [15]): 77% | dP/dt (Rattus norvegicus [15]): 4708 mmHg s-1 | BP (Rattus norvegicus [16]): -22 mmHg | Heart rate (Rattus norvegicus [17]): -17 beats min-1 | Change in dP/dt (Rattus norvegicus [18]): 17% | dP/dt (Rattus norvegicus [18]): 1070 mmHg s-1 | dP/dt (Rattus norvegicus [19]): -6821 mmHg s-1 | Change in mean aortic flow (Rattus norvegicus [20]): -56% | Mean aortic flow (Rattus norvegicus [20]): -41 mL/min | BP (Rattus norvegicus [21]): -20 mmHg | Change in BP (Rattus norvegicus [21]): -19% | Change in dP/dt (Rattus norvegicus [22]): 43% | dP/dt (Rattus norvegicus [22]): 2615 mmHg s-1 | BP (Rattus norvegicus [23]): -43 mmHg | Heart rate (Rattus norvegicus [24]): -46 beats min-1 | Heart rate (Rattus norvegicus [25]): -57 beats min-1 | Heart rate (Rattus norvegicus [26]): -34 beats min-1 | BP (Rattus norvegicus [27]): -30 mmHg | Change in BP (Rattus norvegicus [27]): -29% | Heart rate (Rattus norvegicus [28]): -30 beats min-1
